Measurements from ChEMBL document CHEMBL5653614, “Rescue of fragile X syndrome phenotypes in Fmr1 KO mice by the small-molecule PAK inhibitor FRAX486” (Proc Natl Acad Sci U S A, 2013).
Activity calls are given as the source filed them. No cut-off for these calls is given here.

Experiments:
[1] = Toxicity in Fmr1 knockout FVB.129P2-Fmr1tm1Cgr/J mouse assessed as body weight change at 20 mg/kg,sc for 21 days; assay type: organism-based; settings: in vivo, 504 h, time 21 day
[2] = Toxicity in FVB.129P2-Pde6b+ Tyr c-ch/AntJ wild type mouse assessed as body weight change at 20 mg/kg,sc for 21 days; assay type: organism-based; settings: in vivo, 504 h, time 21 day
[3] = molecular target: Serine/threonine-protein kinase PAK 4 (Homo sapiens, UniProt O96013); assay: Inhibition of PAK4 (unknown origin) by Z'-LYTE functional assay
How it was run: (§1)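 Full-length PAK isoforms phosphorylating an optimized peptide substrate in a Z-LYTE biochemical kinase assay, 10-point inhibitor titration. Duplicates (n = 2, mean ± SEM) plotted semilog; IC50 from a variable-slope sigmoidal dose–response fit.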

[4] = Drug concentration in FVB.129P2 mouse brain at 20 mg/kg,sc and measured from 8 to 18 hrs by LC-MS/MS analysis; assay type: ADME, organism-based; settings: in vivo, time 8-18 hrs
How it was run: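 WT FVB.129P2 mice got one s.c. injection of 20 mg/kg (2 mg/mL in 20% hydroxypropyl-β-cyclodextrin). Blood and forebrain were collected at time points from 15 min to 24 h. Forebrain was weighed, snap-frozen and homogenized in 2 volumes of cold PBS. Drug quantified by LC-MS/MS. n = 2–3, mean ± SEM.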

Mus musculus [5] = assay: Protective activity in Fmr1 knockout FVB.129P2-Fmr1tm1Cgr/J mouse assessed as change in basal dendritic spine density in cortical neuron at 20 mg/kg, sc and measured after 8 hrs by Golgi-Cox technique analysis; assay type: functional, organism-based; settings: Cortical neurone
Mus musculus [6] = assay: Anti-seizure activity against 124dB loud auditory stimulus induced Fmr1 FVB.129P2-Pde6b+ Tyr c-ch/AntJ wild type mouse model of audiogenic seizure assessed as decrease in sound-induced death due to respiratory arrest at 20 mg/kg,sc for 8 hrs followed by audiogenic seizure induction by audiogenic seizure assay; assay type: functional, organism-based
How it was run: (§2)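 Adult male mice (10–17 wk). Single s.c. dose (0, 10, 20 or 30 mg/kg) in 20% (wt/vol) hydroxypropyl-β-cyclodextrin vehicle; AGS induced 8 h later. Mouse acclimated 2 min in a clear acrylic two-chamber box, then exposed to a 124 dB sound. Scored as percentage of animals showing each sequential phase (wild running, seizure, death by respiratory arrest); χ2 test against vehicle.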

[7] = molecular target: Serine/threonine-protein kinase PAK 3 (Homo sapiens, UniProt O75914); assay: Inhibition of PAK3 (unknown origin) by Z'-LYTE functional assay; how it was run: as §1
Mus musculus [8] = assay: Protective activity in Fmr1 knockout FVB.129P2-Fmr1tm1Cgr/J mouse model of Fragile X syndrome assessed as decrease in stereotypy count at 20 mg/kg, sc for 5 days by open field assay; assay type: functional, organism-based; settings: time 5.0 day
How it was run: (§3)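 Adult male WT and Fmr1 KO mice dosed s.c. at 20 mg/kg or vehicle for 5 d; tested 4–5.5 h after dosing. Single mouse in a novel open field for 30 min, tracked by infrared sensors in 1-min bins; bar-graph values averaged over minutes 18–30. Mice beyond 2 SD in total distance, or immobile for 5 consecutive minutes, were excluded.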

Mus musculus [9] = assay: Protective activity in Fmr1 FVB.129P2-Pde6b+ Tyr c-ch/AntJ wild type mouse assessed as change in apical dendritic spine density in cortical neuron at 20 mg/kg, sc and measured after 8 hrs by Golgi-Cox technique analysis; assay type: functional, organism-based; settings: Cortical neurone
Mus musculus [10] = assay: Protective activity in FVB.129P2-Pde6b+ Tyr c-ch/AntJ wild type mouse assessed as decrease in horizontal movements at 20 mg/kg, sc for 5 days and measured for 30 mins by open field assay; assay type: functional, organism-based; settings: time 5.0 day; how it was run: as §3
Mus musculus [11] = assay: Anti-seizure activity against 124dB loud auditory stimulus induced Fmr1 knockout FVB.129P2-Fmr1tm1Cgr/J mouse model of audiogenic seizure assessed as decrease in sound-induced wild running at 30 mg/kg,sc for 8 hrs followed by audiogenic seizure induction by audiogenic seizure assay (Rvb=100%); assay type: functional; set-up: scale not given: the % may be the effect or the level left; how it was run: as §2
Mus musculus [12] = assay: Protective activity in Fmr1 knockout FVB.129P2-Fmr1tm1Cgr/J mouse assessed as decrease in apical dendritic spine density in layer II/III pyramidal neurons segment 9 at 20 mg/kg, sc and measured after 8 hrs by Golgi-Cox technique analysis; assay type: functional, organism-based
How it was run: (§4)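 Adult male WT and Fmr1 KO FVB mice given 20 mg/kg s.c. or vehicle; brains collected 8 h later and Golgi stained. Apical dendrites of layer II/III pyramidal neurons in temporal cortex, originating 50–100 µm from the soma, were divided into ten 10-µm segments and spines counted. 40–60 neurons from 4–6 mice per group; one-way ANOVA.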

Mus musculus [13] = assay: Protective activity in FVB.129P2-Pde6b+ Tyr c-ch/AntJ wild type mouse assessed as increase in testicular weight at 20 mg/kg, sc for 21 days; assay type: functional, organism-based; settings: time 21.0 day
Mus musculus [14] = assay: Protective activity in Fmr1 knockout FVB.129P2-Fmr1tm1Cgr/J mouse assessed as decrease in apical dendritic spine density in layer II/III pyramidal neurons segment 2 at 20 mg/kg, sc and measured after 8 hrs by Golgi-Cox technique analysis; assay type: functional, organism-based; how it was run: as §4
Mus musculus [15] = assay: Protective activity in Fmr1 knockout FVB.129P2-Fmr1tm1Cgr/J mouse assessed as decrease in apical dendritic spine density in layer II/III pyramidal neurons segment 1 at 20 mg/kg, sc and measured after 8 hrs by Golgi-Cox technique analysis; assay type: functional, organism-based; how it was run: as §4

Serine/threonine-protein kinase PAK 3, sequence (O75914 whole entry): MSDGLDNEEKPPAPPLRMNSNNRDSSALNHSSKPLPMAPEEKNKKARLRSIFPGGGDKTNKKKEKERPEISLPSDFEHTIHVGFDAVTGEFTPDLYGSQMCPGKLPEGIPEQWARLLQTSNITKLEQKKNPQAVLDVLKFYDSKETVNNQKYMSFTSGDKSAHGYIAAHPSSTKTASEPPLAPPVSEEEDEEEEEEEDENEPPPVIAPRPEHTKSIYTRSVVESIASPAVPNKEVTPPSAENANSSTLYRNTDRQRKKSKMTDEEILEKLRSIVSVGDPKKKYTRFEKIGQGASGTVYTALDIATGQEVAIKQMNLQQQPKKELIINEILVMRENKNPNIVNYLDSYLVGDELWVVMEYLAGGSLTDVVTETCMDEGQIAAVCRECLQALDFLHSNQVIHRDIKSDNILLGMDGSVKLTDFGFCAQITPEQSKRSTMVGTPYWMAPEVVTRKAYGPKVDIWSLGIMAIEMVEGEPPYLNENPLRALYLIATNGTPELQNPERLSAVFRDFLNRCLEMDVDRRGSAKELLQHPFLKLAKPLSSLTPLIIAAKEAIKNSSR
Serine/threonine-protein kinase PAK 4, sequence (O96013 whole entry, canonical isoform): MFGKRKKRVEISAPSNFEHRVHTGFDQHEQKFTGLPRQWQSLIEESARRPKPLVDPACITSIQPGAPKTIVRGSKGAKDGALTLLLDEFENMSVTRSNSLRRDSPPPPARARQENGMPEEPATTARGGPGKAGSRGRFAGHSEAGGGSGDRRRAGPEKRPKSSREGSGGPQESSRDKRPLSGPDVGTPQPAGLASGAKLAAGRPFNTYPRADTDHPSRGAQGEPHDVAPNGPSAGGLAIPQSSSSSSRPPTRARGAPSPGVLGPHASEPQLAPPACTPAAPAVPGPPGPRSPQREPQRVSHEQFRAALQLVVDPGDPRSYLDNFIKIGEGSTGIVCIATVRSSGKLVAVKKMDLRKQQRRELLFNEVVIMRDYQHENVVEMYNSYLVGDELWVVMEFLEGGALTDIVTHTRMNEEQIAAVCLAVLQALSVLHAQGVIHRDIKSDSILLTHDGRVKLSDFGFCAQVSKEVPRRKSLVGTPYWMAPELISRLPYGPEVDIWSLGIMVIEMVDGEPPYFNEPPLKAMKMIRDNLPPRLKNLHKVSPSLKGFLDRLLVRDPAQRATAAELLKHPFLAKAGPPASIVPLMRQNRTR

IC50 [3]: 0.779 µM | Ct [4]: 951 ng/g | IC50 [7]: 0.0553 µM
SMILES: CCn1c(=O)c(-c2ccc(Cl)cc2Cl)cc2cnc(Nc3ccc(N4CCNCC4)c(F)c3)nc21
Activity [1]: Non-Toxic | Activity [2]: Non-Toxic | Activity (Mus musculus [5]): inactive | Activity (Mus musculus [6]): inactive | Activity (Mus musculus [8]): Active | Activity (Mus musculus [9]): inactive | Activity (Mus musculus [10]): Active | Activity (Mus musculus [11]): 0% | Activity (Mus musculus [12]): inactive | Activity (Mus musculus [13]): inactive | Activity (Mus musculus [14]): inactive | Activity (Mus musculus [15]): inactive
